Source: PMC2995081 (Nucleic Acids Research, 2010)

Legend:
GST-Mdm2 RING domain [1] = molecular target: GST-Mdm2 RING domain (Homo sapiens, UniProt Q00987); test: ATP binding competition assay; conditions: for binding to Mdm2 (displacement of bound γ-32P ATP): Mdm2(400–484), Nebularine: concentration range up to 1 mM
GST-Mdm2 RING domain [2] = test: ATP binding competition assay; parameters: species or system human; conditions: Mdm2(410–491) with eight lysines mutated to alanine (8 KA, Mdm2-NoLS)
GST-Mdm2(400–491) = GST-Mdm2(400–491) (Homo sapiens, UniProt Q00987); test: Isothermal titration calorimetry; format: binding; conditions: 2 mM ATP titrated into 100 nM GST-Mdm2(400–491), single-site isotherm
Outline: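 GST-Mdm2(400–491) was expressed in E. coli BL21 (16 h induction at 25°C) and purified on glutathione-Sepharose. In assay buffer (100 mM Tris-HCl pH 7.0, 100 mM NaCl, 10 mM MgCl2, 2 mM DTT), 2 mM ATP or GTP was injected into 100 nM protein over twenty injections. Buffer-alone heat of dilution was subtracted, and data were fitted to a single-site isotherm. Four independent measurements were made.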

GST-Mdm2(400–491), sequence (Q00987 400-491): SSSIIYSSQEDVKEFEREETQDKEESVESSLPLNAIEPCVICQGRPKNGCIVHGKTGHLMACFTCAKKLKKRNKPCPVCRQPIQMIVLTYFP

binding to Mdm2 (displacement of bound γ-32P ATP) (GST-Mdm2 RING domain [1])	Kd (GST-Mdm2 RING domain [2])	dissociation constant (Kd) (GST-Mdm2 RING domain [1]; GST-Mdm2(400–491), competition of γ-32P ATP)	Kd (GST-Mdm2(400–491))	SMILES
completely abrogated the binding	–	–	–	Nc1ncnc2c1ncn2[C@H]1C[C@H](O)[C@@H](CO)O1 [2′ deooxyadenosine, 2′deoxyadenosine]
–	low micromolar range	low micromolar range	4 µM	Nc1ncnc2c1ncn2[C@@H]1O[C@H](COP(=O)(O)OP(=O)(O)OP(=O)(O)O)[C@@H](O)[C@H]1O [ATP, adenosine triphosphate]
did not bind	–	–	–	Nc1nc(F)nc2c1ncn2[C@@H]1O[C@H](CO)[C@@H](O)[C@@H]1O [F-Ara-A, Fludarabine]
no binding	–	–	–	OC[C@H]1O[C@@H](n2cnc3cncnc32)[C@H](O)[C@@H]1O [Nebularine]
